{
  "source": "ChEMBL document CHEMBL2346629",
  "about": "“Discovery and characterization of novel allosteric FAK inhibitors” (Eur J Med Chem, 2013)",
  "key": {"[1]": {"biological_target": "CDK6/cyclin D1 (Homo sapiens) (UniProt P24385+Q00534)", "assay": "Inhibition of CDK6/cyclin D1 (unknown origin) using [gamma-33P]ATP assessed as residual activity at 3 uM", "format": "protein-complex assay", "procedure,_shortened": "(§1)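 Radiometric profiling across 288 kinases (261 wild-type, 27 mutant), run as an outsourced service. Inhibition read out as [gamma-33P]ATP incorporation into substrate.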"}, "[2]": {"biological_target": "TGF-beta receptor type-1 (Homo sapiens) (UniProt P36897)", "sequence (P36897 whole entry)": "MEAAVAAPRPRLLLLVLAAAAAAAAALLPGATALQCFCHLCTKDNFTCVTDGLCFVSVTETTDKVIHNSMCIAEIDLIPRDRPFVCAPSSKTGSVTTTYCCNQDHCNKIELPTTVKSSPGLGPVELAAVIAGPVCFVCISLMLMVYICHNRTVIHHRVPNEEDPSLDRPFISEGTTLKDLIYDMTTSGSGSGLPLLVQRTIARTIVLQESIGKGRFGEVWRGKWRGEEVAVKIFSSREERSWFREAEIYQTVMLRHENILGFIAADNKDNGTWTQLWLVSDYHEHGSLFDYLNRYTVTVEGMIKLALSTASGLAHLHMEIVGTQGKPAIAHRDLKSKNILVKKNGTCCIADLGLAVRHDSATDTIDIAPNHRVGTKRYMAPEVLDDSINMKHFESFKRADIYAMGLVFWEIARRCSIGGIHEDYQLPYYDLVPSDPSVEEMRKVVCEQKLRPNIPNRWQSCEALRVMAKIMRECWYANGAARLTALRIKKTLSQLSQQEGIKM", "assay": "Inhibition of ALK5 (unknown origin) using [gamma-33P]ATP assessed as residual activity at 3 uM", "procedure,_shortened": "as §1"}, "[3]": {"system": "Tyrosine-protein kinase ABL1 (Homo sapiens), P00519 [Q252H]", "assay": "Inhibition of ABL1 Q252H mutant (unknown origin) using [gamma-33P]ATP assessed as residual activity at 3 uM", "procedure,_shortened": "as §1"}, "[4]": {"biological_target": "CDK9/Cyclin K (Homo sapiens) (UniProt P50750+O75909)", "assay": "Inhibition of CDK9/cyclin K (unknown origin) using [gamma-33P]ATP assessed as residual activity at 3 uM", "format": "protein-complex assay", "procedure,_shortened": "as §1"}, "[5]": {"biological_target": "Activin receptor type-1B (Homo sapiens) (UniProt P36896)", "sequence (P36896 whole entry)": "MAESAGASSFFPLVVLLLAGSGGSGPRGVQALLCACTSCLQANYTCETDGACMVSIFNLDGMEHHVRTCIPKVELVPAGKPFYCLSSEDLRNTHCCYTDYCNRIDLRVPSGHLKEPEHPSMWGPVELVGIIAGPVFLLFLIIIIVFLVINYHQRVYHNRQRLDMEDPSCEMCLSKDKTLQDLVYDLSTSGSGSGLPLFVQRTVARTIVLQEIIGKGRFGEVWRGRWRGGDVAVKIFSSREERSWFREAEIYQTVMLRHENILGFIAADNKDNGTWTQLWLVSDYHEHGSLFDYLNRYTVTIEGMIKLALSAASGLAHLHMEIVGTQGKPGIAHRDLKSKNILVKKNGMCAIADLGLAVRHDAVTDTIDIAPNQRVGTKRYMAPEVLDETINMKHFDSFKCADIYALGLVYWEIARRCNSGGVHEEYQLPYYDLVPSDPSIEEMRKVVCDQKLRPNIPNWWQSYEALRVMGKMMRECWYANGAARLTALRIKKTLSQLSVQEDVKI", "assay": "Inhibition of ALK4 (unknown origin) using [gamma-33P]ATP assessed as residual activity at 3 uM", "procedure,_shortened": "as §1"}, "[6]": {"biological_target": "LIM domain kinase 1 (Homo sapiens) (UniProt P53667)", "sequence (P53667 whole entry, looked up, the tested form may be a part)": "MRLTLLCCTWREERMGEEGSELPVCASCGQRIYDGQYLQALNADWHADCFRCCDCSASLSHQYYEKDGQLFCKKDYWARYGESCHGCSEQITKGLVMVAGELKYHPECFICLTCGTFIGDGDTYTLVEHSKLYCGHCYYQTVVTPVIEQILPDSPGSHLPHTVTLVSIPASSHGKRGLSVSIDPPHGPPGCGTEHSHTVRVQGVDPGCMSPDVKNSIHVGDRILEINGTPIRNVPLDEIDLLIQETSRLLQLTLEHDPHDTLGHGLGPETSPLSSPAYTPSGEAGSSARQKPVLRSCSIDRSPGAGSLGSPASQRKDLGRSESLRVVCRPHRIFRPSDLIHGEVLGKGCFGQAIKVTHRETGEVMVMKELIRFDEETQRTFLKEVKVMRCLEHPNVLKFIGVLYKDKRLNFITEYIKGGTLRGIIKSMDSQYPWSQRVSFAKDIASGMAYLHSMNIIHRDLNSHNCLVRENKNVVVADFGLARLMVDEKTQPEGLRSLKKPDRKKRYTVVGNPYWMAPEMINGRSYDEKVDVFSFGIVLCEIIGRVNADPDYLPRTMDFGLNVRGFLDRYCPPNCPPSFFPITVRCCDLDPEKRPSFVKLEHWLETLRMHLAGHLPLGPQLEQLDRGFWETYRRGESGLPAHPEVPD", "assay": "Inhibition of LIMK1 (unknown origin) using [gamma-33P]ATP assessed as residual activity at 3 uM", "procedure,_shortened": "(§2)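 Radiometric kinase profiling service covering 288 kinases (261 wild-type, 27 mutant). Inhibition was read as incorporation from [γ-³³P]ATP.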"}, "[7]": {"biological_target": "Calcium/calmodulin-dependent protein kinase type II subunit gamma (Homo sapiens) (UniProt Q13555)", "assay": "Inhibition of CAMK2g (unknown origin) using [gamma-33P]ATP assessed as residual activity at 3 uM", "procedure,_shortened": "as §1"}, "[8]": {"biological_target": "Serine/threonine-protein kinase 3 (Homo sapiens) (UniProt Q13188)", "assay": "Inhibition of MST2 (unknown origin) using [gamma-33P]ATP assessed as residual activity at 3 uM"}, "[9]": {"system": "Tyrosine-protein kinase ABL1 (Homo sapiens), P00519 [H396P]", "assay": "Inhibition of ABL1 H396P mutant (unknown origin) using [gamma-33P]ATP assessed as residual activity at 3 uM", "procedure,_shortened": "as §1"}, "[10]": {"biological_target": "Cytoplasmic tyrosine-protein kinase BMX (Homo sapiens) (UniProt P51813)", "assay": "Inhibition of BMX (unknown origin) using [gamma-33P]ATP assessed as residual activity at 3 uM", "procedure,_shortened": "as §1"}, "[11]": {"system": "Platelet-derived growth factor receptor alpha (Homo sapiens), P16234 [D842V]", "assay": "Inhibition of PDGFRa D842V mutant (unknown origin) using [gamma-33P]ATP assessed as residual activity at 3 uM"}, "[12]": {"biological_target": "Serine/threonine-protein kinase PLK2 (Homo sapiens) (UniProt Q9NYY3)", "sequence (Q9NYY3 whole entry, looked up)": "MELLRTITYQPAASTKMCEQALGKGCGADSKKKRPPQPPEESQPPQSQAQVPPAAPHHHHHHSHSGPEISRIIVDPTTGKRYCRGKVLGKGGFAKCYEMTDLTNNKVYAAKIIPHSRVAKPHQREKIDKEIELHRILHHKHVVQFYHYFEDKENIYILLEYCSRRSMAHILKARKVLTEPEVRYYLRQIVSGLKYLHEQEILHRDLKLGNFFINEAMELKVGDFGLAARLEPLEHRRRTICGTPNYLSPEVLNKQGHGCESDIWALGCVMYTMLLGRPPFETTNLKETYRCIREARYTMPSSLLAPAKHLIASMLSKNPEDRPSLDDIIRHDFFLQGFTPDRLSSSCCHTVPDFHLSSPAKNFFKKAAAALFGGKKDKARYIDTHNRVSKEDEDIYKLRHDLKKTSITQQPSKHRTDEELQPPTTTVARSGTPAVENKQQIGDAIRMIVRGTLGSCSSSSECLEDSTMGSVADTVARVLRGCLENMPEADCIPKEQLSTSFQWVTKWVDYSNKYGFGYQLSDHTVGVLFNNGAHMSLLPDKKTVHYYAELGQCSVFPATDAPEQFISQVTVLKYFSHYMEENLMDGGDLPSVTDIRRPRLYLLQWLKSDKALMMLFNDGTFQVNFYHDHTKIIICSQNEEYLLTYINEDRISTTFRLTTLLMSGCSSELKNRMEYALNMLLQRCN", "assay": "Inhibition of PLK2 (unknown origin) using [gamma-33P]ATP assessed as residual activity at 3 uM"}, "[13]": {"system": "Tyrosine-protein kinase ABL1 (Homo sapiens), P00519 [M351T]", "assay": "Inhibition of ABL1 M351T mutant (unknown origin) using [gamma-33P]ATP assessed as residual activity at 3 uM", "procedure,_shortened": "as §1"}, "[14]": {"biological_target": "MAP kinase-activated protein kinase 2 (Homo sapiens) (UniProt P49137)", "assay": "Inhibition of MAPKAPK2 (unknown origin) using [gamma-33P]ATP assessed as residual activity at 3 uM", "procedure,_shortened": "as §2"}, "[15]": {"biological_target": "Ribosomal protein S6 kinase alpha-5 (Homo sapiens) (UniProt O75582)", "sequence (O75582 whole entry, looked up)": "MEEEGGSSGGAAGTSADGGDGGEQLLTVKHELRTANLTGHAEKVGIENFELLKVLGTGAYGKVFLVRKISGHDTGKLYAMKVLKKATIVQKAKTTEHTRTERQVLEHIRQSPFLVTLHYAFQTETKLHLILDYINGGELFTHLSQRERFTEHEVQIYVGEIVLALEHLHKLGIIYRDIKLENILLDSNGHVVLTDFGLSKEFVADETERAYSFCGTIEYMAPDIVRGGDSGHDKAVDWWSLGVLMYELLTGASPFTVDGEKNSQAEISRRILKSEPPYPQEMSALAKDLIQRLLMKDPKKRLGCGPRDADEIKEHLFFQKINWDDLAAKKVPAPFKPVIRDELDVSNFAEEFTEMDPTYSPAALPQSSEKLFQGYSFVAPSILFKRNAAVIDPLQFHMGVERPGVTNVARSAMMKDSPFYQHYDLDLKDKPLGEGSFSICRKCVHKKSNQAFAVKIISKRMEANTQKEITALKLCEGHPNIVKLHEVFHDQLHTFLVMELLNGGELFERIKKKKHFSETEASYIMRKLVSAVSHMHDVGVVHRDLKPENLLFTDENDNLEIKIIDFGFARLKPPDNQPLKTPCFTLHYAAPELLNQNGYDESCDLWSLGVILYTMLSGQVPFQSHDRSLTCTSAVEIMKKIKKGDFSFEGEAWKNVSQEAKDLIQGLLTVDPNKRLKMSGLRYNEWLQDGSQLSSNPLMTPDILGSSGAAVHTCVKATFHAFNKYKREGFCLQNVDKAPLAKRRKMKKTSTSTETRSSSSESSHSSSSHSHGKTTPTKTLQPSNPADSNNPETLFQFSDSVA", "assay": "Inhibition of MSK1 (unknown origin) using [gamma-33P]ATP assessed as residual activity at 3 uM"}, "[16]": {"biological_target": "Mitogen-activated protein kinase 12 (Homo sapiens) (UniProt P53778)", "sequence (P53778 whole entry)": "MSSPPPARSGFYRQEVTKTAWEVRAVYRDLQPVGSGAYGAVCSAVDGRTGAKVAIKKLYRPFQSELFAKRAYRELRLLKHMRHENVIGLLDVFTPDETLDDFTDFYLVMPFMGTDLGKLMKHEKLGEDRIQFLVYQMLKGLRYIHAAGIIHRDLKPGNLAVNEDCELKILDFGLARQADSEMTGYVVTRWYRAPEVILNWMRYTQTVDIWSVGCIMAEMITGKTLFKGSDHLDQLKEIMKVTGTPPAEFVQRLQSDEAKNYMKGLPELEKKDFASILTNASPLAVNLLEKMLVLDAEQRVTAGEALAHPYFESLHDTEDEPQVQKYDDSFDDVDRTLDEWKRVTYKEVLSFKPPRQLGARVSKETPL", "assay": "Inhibition of P38g (unknown origin) using [gamma-33P]ATP assessed as residual activity at 3 uM"}, "[17]": {"system": "Epidermal growth factor receptor (Homo sapiens), P00533 [L861R,T790M]", "assay": "Inhibition of EGFR […] double mutant (unknown origin) using [gamma-33P]ATP assessed as residual activity at 3 uM", "format": "protein assay", "procedure,_shortened": "(§3)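 Reaction Biology HotSpot radiometric profiling panel of 288 kinases (261 wild-type, 27 mutant). Kinase activity was read out by incorporation of [γ-33P]ATP.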"}, "[18]": {"biological_target": "Mitogen-activated protein kinase 1 (Homo sapiens) (UniProt P28482)", "sequence (P28482 whole entry)": "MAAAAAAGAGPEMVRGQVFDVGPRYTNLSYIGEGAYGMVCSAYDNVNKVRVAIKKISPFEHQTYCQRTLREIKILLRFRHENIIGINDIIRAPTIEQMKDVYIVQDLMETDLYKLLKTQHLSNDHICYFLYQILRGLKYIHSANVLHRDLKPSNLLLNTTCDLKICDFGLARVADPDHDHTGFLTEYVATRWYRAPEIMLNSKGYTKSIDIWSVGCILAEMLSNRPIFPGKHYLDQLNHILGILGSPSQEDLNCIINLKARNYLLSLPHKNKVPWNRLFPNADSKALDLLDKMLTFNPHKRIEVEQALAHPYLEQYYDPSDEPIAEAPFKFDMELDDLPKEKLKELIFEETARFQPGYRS", "assay": "Inhibition of ERK2 (unknown origin) using [gamma-33P]ATP assessed as residual activity at 3 uM", "procedure,_shortened": "as §3"}, "[19]": {"biological_target": "Serine/threonine-protein kinase A-Raf (Homo sapiens) (UniProt P10398)", "assay": "Inhibition of ARAF (unknown origin) using [gamma-33P]ATP assessed as residual activity at 3 uM", "procedure,_shortened": "as §1"}, "[20]": {"biological_target": "Rho-associated protein kinase 2 (Homo sapiens) (UniProt O75116)", "assay": "Inhibition of ROCK2 (unknown origin) using [gamma-33P]ATP assessed as residual activity at 3 uM"}, "[21]": {"biological_target": "Homeodomain-interacting protein kinase 4 (Homo sapiens) (UniProt Q8NE63)", "assay": "Inhibition of HIPK4 (unknown origin) using [gamma-33P]ATP assessed as residual activity at 3 uM", "procedure,_shortened": "as §2"}, "[22]": {"biological_target": "Aurora kinase B (Homo sapiens) (UniProt Q96GD4)", "sequence (Q96GD4 whole entry)": "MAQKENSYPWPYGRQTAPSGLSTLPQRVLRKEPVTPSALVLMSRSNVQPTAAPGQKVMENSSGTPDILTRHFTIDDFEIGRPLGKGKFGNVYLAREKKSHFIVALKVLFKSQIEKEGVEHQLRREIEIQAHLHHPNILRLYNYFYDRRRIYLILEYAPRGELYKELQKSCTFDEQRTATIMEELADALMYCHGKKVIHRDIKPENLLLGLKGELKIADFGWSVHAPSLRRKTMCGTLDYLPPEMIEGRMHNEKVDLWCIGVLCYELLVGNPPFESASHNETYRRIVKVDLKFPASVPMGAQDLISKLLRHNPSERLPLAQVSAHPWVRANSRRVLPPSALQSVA", "assay": "Inhibition of Aurora B (unknown origin) using [gamma-33P]ATP assessed as residual activity at 3 uM", "procedure,_shortened": "as §1"}, "[23]": {"biological_target": "Vascular endothelial growth factor receptor 3 (Homo sapiens) (UniProt P35916)", "assay": "Inhibition of FLT4 (unknown origin) using [gamma-33P]ATP assessed as residual activity at 3 uM", "procedure,_shortened": "as §2"}, "[24]": {"biological_target": "Glycogen synthase kinase-3 beta (Homo sapiens) (UniProt P49841)", "assay": "Inhibition of GSK3B (unknown origin) using [gamma-33P]ATP assessed as residual activity at 3 uM", "procedure,_shortened": "as §2"}, "[25]": {"biological_target": "Ephrin type-A receptor 3 (Homo sapiens) (UniProt P29320)", "assay": "Inhibition of EPHA3 (unknown origin) using [gamma-33P]ATP assessed as residual activity at 3 uM", "procedure,_shortened": "as §3"}, "[26]": {"biological_target": "Serine/threonine-protein kinase TBK1 (Homo sapiens) (UniProt Q9UHD2)", "assay": "Inhibition of TBK1 (unknown origin) using [gamma-33P]ATP assessed as residual activity at 3 uM"}, "[27]": {"biological_target": "cGMP-dependent protein kinase 1 (Homo sapiens) (UniProt Q13976)", "sequence (Q13976 whole entry)": "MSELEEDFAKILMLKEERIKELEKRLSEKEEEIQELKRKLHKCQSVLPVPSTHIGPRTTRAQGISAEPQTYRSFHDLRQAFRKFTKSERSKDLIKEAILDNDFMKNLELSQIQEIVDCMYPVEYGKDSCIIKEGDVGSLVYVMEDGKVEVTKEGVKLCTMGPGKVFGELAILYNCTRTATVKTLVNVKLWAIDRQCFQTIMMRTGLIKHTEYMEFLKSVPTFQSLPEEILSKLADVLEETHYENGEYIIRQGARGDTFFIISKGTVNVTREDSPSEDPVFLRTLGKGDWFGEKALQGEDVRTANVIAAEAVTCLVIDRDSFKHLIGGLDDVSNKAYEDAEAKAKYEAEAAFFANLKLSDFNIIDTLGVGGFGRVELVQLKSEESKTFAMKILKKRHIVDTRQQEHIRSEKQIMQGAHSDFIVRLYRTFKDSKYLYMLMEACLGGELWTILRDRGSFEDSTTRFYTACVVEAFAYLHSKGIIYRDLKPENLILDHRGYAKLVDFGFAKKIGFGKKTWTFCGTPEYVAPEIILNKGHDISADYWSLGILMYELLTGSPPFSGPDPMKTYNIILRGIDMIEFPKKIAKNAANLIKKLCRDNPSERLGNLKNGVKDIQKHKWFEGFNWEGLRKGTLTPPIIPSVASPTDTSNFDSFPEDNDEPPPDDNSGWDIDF", "assay": "Inhibition of PKG1a (unknown origin) using [gamma-33P]ATP assessed as residual activity at 3 uM"}, "[28]": {"biological_target": "Calcium/calmodulin-dependent protein kinase type II subunit alpha (Homo sapiens) (UniProt Q9UQM7)", "assay": "Inhibition of CAMK2a (unknown origin) using [gamma-33P]ATP assessed as residual activity at 3 uM", "procedure,_shortened": "as §1"}, "[29]": {"biological_target": "Megakaryocyte-associated tyrosine-protein kinase (Homo sapiens) (UniProt P42679)", "assay": "Inhibition of CTK (unknown origin) using [gamma-33P]ATP assessed as residual activity at 3 uM", "procedure,_shortened": "as §3"}, "[30]": {"biological_target": "Serine/threonine-protein kinase D3 (Homo sapiens) (UniProt O94806)", "assay": "Inhibition of PRKD3 (unknown origin) using [gamma-33P]ATP assessed as residual activity at 3 uM"}, "[31]": {"biological_target": "Serine/threonine-protein kinase Sgk1 (Homo sapiens) (UniProt O00141)", "assay": "Inhibition of SGK1 (unknown origin) using [gamma-33P]ATP assessed as residual activity at 3 uM"}},
  "data": [
    {"smiles": "CCc1ccc(-c2ccc3c(c2)-c2[nH]ncc2S(=O)(=O)N3C)cc1", "values": [
      {"measurement": "Activity", "setting": "[1]", "result": 96, "unit": "%"},
      {"measurement": "Activity", "setting": "[2]", "result": 89, "unit": "%"},
      {"measurement": "Activity", "setting": "[3]", "result": 60, "unit": "%"},
      {"measurement": "Activity", "setting": "[4]", "result": 97, "unit": "%"},
      {"measurement": "Activity", "setting": "[5]", "result": 94, "unit": "%"},
      {"measurement": "Activity", "setting": "[6]", "result": 86, "unit": "%"},
      {"measurement": "Activity", "setting": "[7]", "result": 94, "unit": "%"},
      {"measurement": "Activity", "setting": "[8]", "result": 78, "unit": "%"},
      {"measurement": "Activity", "setting": "[9]", "result": 71, "unit": "%"},
      {"measurement": "Activity", "setting": "[10]", "result": 93, "unit": "%"},
      {"measurement": "Activity", "setting": "[11]", "result": 26, "unit": "%"},
      {"measurement": "Activity", "setting": "[12]", "result": 95, "unit": "%"},
      {"measurement": "Activity", "setting": "[13]", "result": 66, "unit": "%"},
      {"measurement": "Activity", "setting": "[14]", "result": 97, "unit": "%"},
      {"measurement": "Activity", "setting": "[15]", "result": 94, "unit": "%"},
      {"measurement": "Activity", "setting": "[16]", "result": 101, "unit": "%"},
      {"measurement": "Activity", "setting": "[17]", "result": 102, "unit": "%"},
      {"measurement": "Activity", "setting": "[18]", "result": 93, "unit": "%"},
      {"measurement": "Activity", "setting": "[19]", "result": 100, "unit": "%"},
      {"measurement": "Activity", "setting": "[20]", "result": 94, "unit": "%"},
      {"measurement": "Activity", "setting": "[21]", "result": 91, "unit": "%"},
      {"measurement": "Activity", "setting": "[22]", "result": 86, "unit": "%"},
      {"measurement": "Activity", "setting": "[23]", "result": 80, "unit": "%"},
      {"measurement": "Activity", "setting": "[24]", "result": 103, "unit": "%"},
      {"measurement": "Activity", "setting": "[25]", "result": 97, "unit": "%"},
      {"measurement": "Activity", "setting": "[26]", "result": 71, "unit": "%"},
      {"measurement": "Activity", "setting": "[27]", "result": 95, "unit": "%"},
      {"measurement": "Activity", "setting": "[28]", "result": 96, "unit": "%"},
      {"measurement": "Activity", "setting": "[29]", "result": 96, "unit": "%"},
      {"measurement": "Activity", "setting": "[30]", "result": 91, "unit": "%"},
      {"measurement": "Activity", "setting": "[31]", "result": 82, "unit": "%"}
    ]}
  ]
}
